# Measurements from different studies.
# Each line is one published result; the experiments were not run side by side.
# Effect on: cell growth or viability
Structure (SMILES),cell line,method,concentration,time,endpoint,value
Nc1nc(S)nc(O)c1N=Cc1cn(-c2ccccc2)nc1-c1ccccc1,CCRF-CEM,,,48 h,CC50,< 20 µM
C[C@H](Nc1ccc2c(c1)OCCn1cc(N3C(=O)OC[C@H]3C(F)F)nc1-2)C(N)=O,HCC202,ATP luminescence,,5 days,EC50,0.0154 µM
O=C(N[C@@H](CSCc1nc2cc([N+](=O)[O-])ccc2[nH]1)C(=O)NO)c1ccccc1,HCC4006,MTT,,48 h,IC50,< 500 µM
C=C(NC(=O)C(=C)NC(=O)c1csc(C2=N[C@@H]3c4csc(n4)[C@H]4NC(=O)c5csc(n5)[C@H]([C@](C)(O)[C@@H](C)O)NC(=O)[C@H]5CSC(=N5)/C(=C/C)NC(=O)[C@H]([C@@H](C)O)NC(=O)c5csc(n5)[C@]3(CC2)NC(=O)[C@H](C)NC(=O)C(=C)NC(=O)[C@H](C)NC(=O)[C@H]([C@@H](C)CC)N[C@@H]2C=Cc3c([C@H](C)O)cc(nc3[C@H]2O)C(=O)O[C@@H]4C)n1)C(N)=O,ES-2,,,,EC50,1.2 µM
Nc1nc(S)nc(O)c1N=Cc1cn(-c2ccccc2)nc1-c1ccc(Cl)cc1,CCRF-CEM,,,24 h,CC50,15.1 µM
Cc1nc(Nc2ncc(C(=O)Nc3c(C)cccc3Cl)s2)cc(N2CC[C@H](O)C2)n1,CCRF-CEM,ATP luminescence,10 µM,72 h,inhibition,14%
COc1ccc(-c2nn(-c3ccccc3)cc2C=Nc2c(N)nc(S)nc2O)cc1,CCRF-CEM,,,48 h,CC50,< 20 µM
O=C(N[C@@H](CSCc1ccc([N+](=O)[O-])cc1)C(=O)NO)c1ccccc1,HCC4006,MTT,,48 h,IC50,10.1 µM
COc1cccc2c1C(=O)c1c(O)c3c(c(O)c1C2=O)C[C@@](O)(C(=O)CO)C[C@@H]3O[C@H]1C[C@H](N)[C@H](O)[C@H](C)O1,RKO,,,96 h,IC50,0.00473 µM
CC(=O)ON=C1C=CC(=C(C#N)c2ccccc2)C=C1,HDF-1,MTT,,24 h,IC50,27.4 µg/mL
Nc1nc(S)nc(O)c1N=Cc1cn(-c2ccccc2)nc1-c1ccc([N+](=O)[O-])cc1,CCRF-CEM,,,48 h,CC50,> 40 µM
CN1CCC(NC2CCc3[nH]c4c(C(N)=O)ccc(-c5ccccc5Cl)c4c3C2)CC1 (stereo not drawn),RKO,,,96 h,IC50,0.00017 µM
